In ChEMBL document CHEMBL4152216, “Syntheses and anti-pancreatic cancer activities of rakicidin A analogues” (Eur J Med Chem, 2018):

Columns and labels:
PANC-1 [1] = experiment: Cytotoxicity against human PANC1 cells after 72 hrs under hypoxic condition by MTT assay; type: functional, cell-based; details: PANC-1, 72 h
Method in brief: (§1)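 PANC-1, PATU8988T and ASPC-1 cells were grown in DMEM with 10% FBS at 37 °C and 5% CO2, then seeded at 4000 cells/well. Compounds were added at various concentrations after 6 h. Normoxic plates stayed at 37 °C, 5% CO2. Hypoxic plates went into a chamber purged 10 min with 5% CO2/1% O2/94% N2, sealed, at 37 °C. After 72 h, MTT was added for 4 h, formazan dissolved in DMSO and read at 570 nm. IC50 is the mean ± SD of three independent experiments.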

PANC-1 [2] = experiment: Cytotoxicity against human PANC1 cells after 72 hrs under normoxic condition by MTT assay; type: functional, cell-based; details: PANC-1, 72 h; method in brief: as §1
PANC-1 [3] = experiment: Selectivity index, ratio of IC50 against human PANC1 cells under normoxic condition to IC50 for human PANC1 cells under hypoxic condition; type: functional
Method in brief: (§2)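 Hypoxic selectivity index is IC50 (normoxia)/IC50 (hypoxia). Both IC50s come from the 72 h MTT assay in the same cell line, run under normoxia (37 °C, 5% CO2) or a sealed 1% O2/5% CO2/94% N2 chamber, each the mean of three independent experiments.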

ASPC1 [4] = experiment: Cytotoxicity against human Aspc-1 cells after 72 hrs under normoxic condition by MTT assay; type: functional, cell-based; details: ASPC1, 72 h; method in brief: as §1
ASPC1 [5] = experiment: Cytotoxicity against human Aspc-1 cells after 72 hrs under hypoxic condition by MTT assay; type: functional, cell-based; details: ASPC1, 72 h; method in brief: as §1
ASPC1 [6] = experiment: Selectivity index, ratio of IC50 against human Aspc-1 cells under normoxic condition to IC50 for human Aspc-1 cells under hypoxic condition; type: functional; method in brief: as §2
PaTu 8988t [7] = experiment: Cytotoxicity against human PA-TU-8988T cells after 72 hrs under normoxic condition by MTT assay; type: functional, cell-based; method in brief: as §1
PaTu 8988t [8] = experiment: Cytotoxicity against human PA-TU-8988T cells after 72 hrs under hypoxic condition by MTT assay; type: functional, cell-based; method in brief: as §1
PaTu 8988t [9] = experiment: Selectivity index, ratio of IC50 against human PA-TU-8988T cells under normoxic condition to IC50 for human PA-TU-8988T cells under hypoxic condition; type: functional; method in brief: as §2
PANC-1 [10] = experiment: Inhibition of cancer stem cell population of human PANC1 cells assessed as CD24+/CD44+/ESA+ cell population level at 0.15 uM after 48 hrs by flow cytometric analysis (reference value: 1.7%); type: functional; parameters: scale not given: the % may be the effect or the level left
[11] = molecular target: T1, Aldehyde dehydrogenase, mitochondrial (Homo sapiens) (UniProt P05091); experiment: Inhibition of ALDH in human PANC1 cells assessed as aldefluor positive cells at 0.2 uM after 72 hrs in presence of DEAB by aldefluor assay (reference value: 0.455%); type: cell-based; parameters: scale not given: the % may be the effect or the level left
T1 sequence (whole entry): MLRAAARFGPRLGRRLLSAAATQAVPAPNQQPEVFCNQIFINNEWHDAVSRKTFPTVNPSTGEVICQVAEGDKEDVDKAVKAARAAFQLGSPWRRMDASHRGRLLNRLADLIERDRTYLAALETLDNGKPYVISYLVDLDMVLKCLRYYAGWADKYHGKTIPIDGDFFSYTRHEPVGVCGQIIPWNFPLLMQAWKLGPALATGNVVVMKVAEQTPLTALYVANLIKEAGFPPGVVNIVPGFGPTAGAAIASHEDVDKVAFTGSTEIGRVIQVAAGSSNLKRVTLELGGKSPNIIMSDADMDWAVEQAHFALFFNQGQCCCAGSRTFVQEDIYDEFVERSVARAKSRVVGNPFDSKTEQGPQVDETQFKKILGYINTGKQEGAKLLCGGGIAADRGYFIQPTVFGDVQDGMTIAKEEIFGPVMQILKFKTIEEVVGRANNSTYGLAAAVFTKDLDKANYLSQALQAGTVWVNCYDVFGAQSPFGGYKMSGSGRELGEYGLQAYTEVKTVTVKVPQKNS
Method in brief: (§3)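 PANC-1 cells were seeded at 5×10^4 cells/well and exposed after 6 h to compound (0.2 µM; ADR 0.5 µM) for 72 h. Living cells were suspended in assay buffer and incubated with Aldefluor substrate for 60 min at 37 °C. A parallel sample received substrate plus the ALDH inhibitor DEAB as negative control. Readout was percentage of ALDH+ cells, mean ± SEM, n = 3.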

[12] = molecular target: T1, Aldehyde dehydrogenase, mitochondrial (Homo sapiens); experiment: Inhibition of ALDH in human PANC1 cells assessed as aldefluor positive cells at 0.2 uM after 72 hrs by aldefluor assay (reference value: 12.5%); type: cell-based; parameters: scale not given: the % may be the effect or the level left; method in brief: as §3
PANC-1 [13] = experiment: Inhibition of tumorsphere formation in human PANC1 cells assessed as reduction in number of tumor spheres at 0.25 uM after 7 days; type: functional
Method in brief: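 Tumorsphere formation: single-cell PANC-1 suspensions were plated in ultra-low-attachment wells at 2,000 cells/mL in Complete MammoCult medium, with compound at 0.25 µM. Tumorspheres were counted after 7 days. Three repeats, mean ± SEM.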

PANC-1 [14] = experiment: Antitumor activity against human PANC1 cells xenografted in BALB/c nude mouse assessed as reduction in tumor initiating cell frequency at 0.1 to 0.25 uM measured after 7 days; type: functional
Method in brief: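 PANC-1 cells were treated in vitro with compound (ADR at 0.5 µM) for 48 h, collected, and injected subcutaneously at limiting cell doses into 5-week-old female BALB/c nude mice. Tumor formation rate was scored after 7 days. Tumor-initiating frequency was derived by limiting-dilution analysis with Poisson statistics against vehicle.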

| Activity [11] [%] | Activity [12] [%] | SMILES | IC50 (PANC-1 [1]) [nM] | IC50 (PANC-1 [2]) [nM] | Ratio IC50 (PANC-1 [3]) | IC50 (ASPC1 [4]) [nM] | IC50 (ASPC1 [5]) [nM] | Ratio IC50 (ASPC1 [6]) | IC50 (PaTu 8988t [7]) [nM] | IC50 (PaTu 8988t [8]) [nM] | Ratio IC50 (PaTu 8988t [9]) | Activity (PANC-1 [10]) [%] | fold change (FC) (PANC-1 [13]) | fold change (FC) (PANC-1 [14]) |
| --- | --- | --- | --- | --- | --- | --- | --- | --- | --- | --- | --- | --- | --- | --- |
|  |  | C=C1/C=C/C(=O)N(C)CC(=O)N[C@@H]([C@H](O)C(=O)OC)C(=O)O[C@@H]([C@H](C)CCCCCCCCCCCC(C)C)[C@H](C)C(=O)N1 | 90 | 270 | 2.98 | 540 | 150 | 3.63 | 450 | 120 | 3.91 | 0.83 |  |  |
|  |  | C=C1/C=C/C(=O)N(C)CC(=O)N[C@@H](CC(=O)OCC)C(=O)O[C@@H]([C@H](C)CCCCCCCCCCCC(C)C)[C@H](C)C(=O)N1 | 74 | 180 | 2.43 | 280 | 150 | 1.85 | 320 | 110 | 2.89 |  |  |  |
|  |  | C=C1/C=C/C(=O)N(C)CC(=O)O[C@@H](CCCCCCCCCCCCC)[C@H](C)C(=O)[C@](C)(O)C(=O)NCC(=O)N1 | 15 | 650 | 43.33 |  |  |  |  |  |  |  |  |  |
|  |  | C=C1/C=C/C(=O)N(C)CC(=O)N[C@@H](CCC(=O)OC)C(=O)O[C@@H]([C@H](C)CCCCCCCCCCCCCC)[C@H](C)C(=O)N1 | 300 | 1100 | 3.54 |  |  |  |  |  |  |  |  |  |
|  |  | C=C1/C=C/C(=O)N(C)CC(=O)N[C@@H](CC(=O)OC)C(=O)O[C@@H]([C@H](C)CCCCCCCCCCCC(C)C)[C@H](C)C(=O)N1 | 48 | 110 | 2.36 | 360 | 600 | 0.59 | 360 | 73 | 5.03 | 1.2 |  |  |
|  |  | C=C1/C=C/C(=O)N(C)CC(=O)N[C@@H](CC(=O)OC)C(=O)O[C@@H]([C@H](C)CCCCCCCCCCCCCC)[C@H](C)C(=O)N1 | 58 | 120 | 1.98 | 980 | 350 | 2.8 | 640 | 340 | 1.87 | 0.7 |  |  |
|  |  | C#CCOC(=O)C[C@@H]1NC(=O)CN(C)C(=O)/C=C/C(=C)NC(=O)[C@@H](C)[C@H]([C@H](C)CCCCCCCCCCCC(C)C)OC1=O | 66 | 150 | 2.21 | 260 | 120 | 2.23 | 300 | 110 | 2.8 | 1.9 |  |  |
|  |  | C=C1/C=C/C(=O)N(C)CC(=O)N[C@@H](CC(=O)NC)C(=O)O[C@@H]([C@H](C)CCCCCCCCCCCCCC)[C@H](C)C(=O)N1 | 38 | 170 | 4.44 | 500 | 46 | 10.98 | 260 | 60 | 4.42 | 0.33 |  |  |
|  |  | CCCCCCCCCCCCCC[C@@H](C)[C@@H]1OC(=O)[C@H](CC(=O)NC2CC2)NC(=O)CN(C)C(=O)/C=C/C(CO[Si](c2ccccc2)(c2ccccc2)C(C)(C)C)NC(=O)[C@H]1C (some centres undefined) | > 10000 | > 10000 |  |  |  |  |  |  |  |  |  |  |
|  |  | C=C1/C=C/C(=O)N(CCCCCC)CC(=O)N[C@@H]([C@H](O)C(=O)OC)C(=O)O[C@@H]([C@H](C)CCCCCCCCCCCC(C)C)[C@H](C)C(=O)N1 | 7000 | > 50000 | >7.11 |  |  |  |  |  |  |  |  |  |
|  |  | C=C1/C=C/C(=O)N(C)CC(=O)N[C@@H](Cc2ccccc2)C(=O)O[C@@H]([C@H](C)CCCCCCCCCCCCCC)[C@H](C)C(=O)N1 | 120 | 430 | 3.76 | 1400 | 600 | 2.4 | 1400 | 650 | 2.14 | 1.6 |  |  |
|  |  | CC(=O)O[C@H]1C(=O)[C@@]2(C)[C@H]([C@H](OC(=O)c3ccccc3)[C@]3(O)C[C@H](OC(=O)[C@H](O)[C@@H](NC(=O)c4ccccc4)c4ccccc4)C(C)=C1C3(C)C)[C@]1(OC(C)=O)CO[C@@H]1C[C@@H]2O [PACLITAXEL] |  |  |  |  |  |  |  |  |  | 1.6 |  |  |
|  |  | COC(=O)C[C@@H]1NC(=O)CN(C)C(=O)/C=C/CNC(=O)[C@@H](C)[C@H]([C@H](C)CCCCCCCCCCCC(C)C)OC1=O | 28000 | 21000 | 0.76 |  |  |  |  |  |  |  |  |  |
|  |  | C=C1/C=C/C(=O)N(CC(F)(F)F)CC(=O)N[C@@H]([C@H](O)C(=O)OC)C(=O)O[C@@H]([C@H](C)CCCCCCCCCCCC(C)C)[C@H](C)C(=O)N1 | 1500 | 2500 | 1.72 |  |  |  |  |  |  |  |  |  |
|  |  | C=C1/C=C/C(=O)N(C)CC(=O)N[C@@H](C(C)C)C(=O)O[C@@H]([C@H](C)CCCCCCCCCCCCCC)[C@H](C)C(=O)N1 | 350 | 1000 | 3 |  |  |  |  |  |  |  |  |  |
|  |  | C=C1/C=C/C(=O)N(C)CC(=O)N[C@@H](CC(=O)OC(C)C)C(=O)O[C@@H]([C@H](C)CCCCCCCCCCCC(C)C)[C@H](C)C(=O)N1 | 700 | 1800 | 2.6 |  |  |  |  |  |  |  |  |  |
|  |  | C=C1/C=C/C(=O)N(C)C(C)C(=O)N[C@@H]([C@H](O)C(=O)OC)C(=O)O[C@@H]([C@H](C)CCCCCCCCCCCC(C)C)[C@H](C)C(=O)N1 (single isomer, unassigned; 1c) | 43 | 410 | 9.53 | 1200 | 200 | 5.71 | 540 | 200 | 2.79 |  |  |  |
|  |  | C=C1/C=C/C(=O)N(C)C(C)C(=O)N[C@@H]([C@H](O)C(=O)OC)C(=O)O[C@@H]([C@H](C)CCCCCCCCCCCC(C)C)[C@H](C)C(=O)N1 (single isomer, unassigned; 1d) | 79 | 660 | 8.34 | 3200 | 400 | 7.87 | 1100 | 380 | 2.86 |  |  |  |
|  |  | C=C1/C=C/C(=O)N(C)CC(=O)N[C@@H]([C@H](O)C(=O)OCC)C(=O)O[C@@H]([C@H](C)CCCCCCCCCCCC(C)C)[C@H](C)C(=O)N1 | 67 | 160 | 2.33 | 480 | 180 | 2.64 | 380 | 120 | 3.25 |  |  |  |
| 0.544 | 0.46 | C=C1/C=C/C(=O)N(C)CC(=O)N[C@@H]([C@H](O)C(N)=O)C(=O)O[C@@H]([C@H](C)CCCCCCCCCCCC(C)C)[C@H](C)C(=O)N1 | 42 | 220 | 5.24 | 680 | 82 | 8.4 | 240 | 33 | 7.54 | 0.43 | 4 | 4.7 |
|  |  | C=C1/C=C/C(=O)N(C)CC(=O)N[C@@H](C)C(=O)O[C@@H]([C@H](C)CCCCCCCCCCCCCC)[C@H](C)C(=O)N1 | 270 | 1100 | 4.04 |  |  |  |  |  |  |  |  |  |
|  |  | CCCCCCCCCCCCCC[C@@H](C)[C@@H]1OC(=O)[C@H](CC(=O)NC2CC2)NC(=O)CN(C)C(=O)/C=C/[C@H](CO)NC(=O)[C@H]1C | > 10000 | > 10000 |  |  |  |  |  |  |  |  |  |  |
